10 compounds from ChEMBL document CHEMBL1123954, “Synthesis and antitumor activity of analogues of ifosfamide modified in the N-(2-chloroethyl) group” (J Med Chem, 1988) can be followed below.

In data set [1] the test system is Mus musculus. The data set is described as follows: Percentage increase in life span of L1210 leukemia implanted mice at a dose of 400 mg/kg. It is filed as functional. A digest of the protocol: (§1)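 Female CD2F1 mice, 10–12 weeks old, inoculated ip on day 0 with 10⁵ L1210 leukemia cells. Test agent dissolved in sterile saline immediately before use and given as a single ip dose on day 1 at 0.01 mL/g body weight. Groups of 6–8 treated and 18–24 control mice, following NCI screening protocol. Read-out is % increase in life span, with survivors noted at day 60.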

Data set [2] has as its system Mus musculus. The data set is described as follows: Percentage increase in life span of L1210 leukemia implanted mice at a dose of 120 mg/kg. It is filed as functional. The essentials: as §1
Data set [3] deals with Mus musculus. The data set is described as follows: Percentage increase in life span of L1210 leukemia implanted mice at a dose of 300 mg/kg. Type of data set: functional. The essentials: as §1
The subject of data set [4] is Mus musculus. The data set is described as follows: Percentage increase in life span of L1210 leukemia implanted mice at a dose of 500 mg/kg. It is filed as functional. A digest of the protocol: as §1
The species entered for data set [5] is Mus musculus. The data set is described as follows: Effective dose that causes 50% increase in life span of mice. It is filed as functional. A digest of the protocol:
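In L1210-bearing mice, ip dosing was run on day 1 across 4–6 dose levels giving 15–100% ILS, with six mice per dose. ED50 (dose giving 50% ILS) was obtained per experiment by linear regression of dose against %ILS. Values are reported as mean ± SD over the number of experiments.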

Data set [6] deals with Mus musculus. As to the kind of experiment: Percentage increase in life span of L1210 leukemia implanted mice at a dose of 150 mg/kg. Type of data set: functional. A digest of the protocol: as §1
Data set [7] in a line: Lethal dose to kill 50% of the mice after single ip injection to healthy female CD2F1 mice. It is filed as toxicity, organism-based. To be noted: CD2F1, mouse, in vivo. A digest of the protocol:
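Healthy female CD2F1 mice received a single ip injection at 5–6 dose levels spanning 0–100% mortality, with 10 or 15 animals per group. Deaths were followed for 21 days. LD50 and 95% confidence limits were calculated by probit analysis.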

Data set [8] relates to Mus musculus. As to the kind of experiment: Percentage increase in life span of L1210 leukemia implanted mice at a dose of 200 mg/kg. It is filed as functional. A digest of the protocol: as §1
Data set [9] deals with Mus musculus. As to the kind of experiment: Percentage increase in life span of L1210 leukemia implanted mice at a dose of 30-180 mg/kg; value range is 0-12. It is filed as functional. The essentials: as §1
The subject of data set [10] is Mus musculus. The data set is described as follows: Percentage increase in life span of L1210 leukemia implanted mice at a dose of 60 mg/kg. It is filed as functional. The essentials: as §1
In data set [11] the test system is Mus musculus. The data set is described as follows: Percentage increase in life span of L1210 leukemia implanted mice at a dose of 100 mg/kg. Type of data set: functional. A digest of the protocol:
as §1

Data set [12] concerns Mus musculus. The data set is described as follows: Percentage increase in life span of L1210 leukemia implanted mice at a dose of 15-60 mg/kg. It is filed as functional. The essentials: as §1
In data set [13] the test system is Mus musculus. As to the kind of experiment: Percentage increase in life span of L1210 leukemia implanted mice at a dose of […] 50 mg/kg. It is filed as functional. A digest of the protocol:
as §1

In data set [14] the test system is Mus musculus. As to the kind of experiment: Percentage increase in life span of L1210 leukemia implanted mice at a dose of 80 mg/kg. It is filed as functional. The essentials:
as §1

Data set [15] relates to Mus musculus. As to the kind of experiment: Percentage increase in life span of L1210 leukemia implanted mice at a dose of 30-180 mg/kg. It is filed as functional. A digest of the protocol: as §1
In data set [16] the test system is Mus musculus. The data set is described as follows: Percentage increase in life span of L1210 leukemia implanted mice at a dose of 600 mg/kg. It is filed as functional. The essentials: as §1
The subject of data set [17] is Mus musculus. The data set is described as follows: Percentage increase in life span of L1210 leukemia implanted mice at a dose of 180 mg/kg. Type of data set: functional. A digest of the protocol:
as §1

SMILES strings stand for the structures.

Take `O=[P@]1(NCCBr)OCCCN1CCCl`: the ILS at 400 mg/kg in the data set with Mus musculus [1] was greater than 550%. In the data set on Mus musculus [2], the ILS at 120 mg/kg was 114%. The ILS at 300 mg/kg in the data set with Mus musculus [3] is greater than 550%. For the same compound, the ILS at 500 mg/kg with Mus musculus [4] came out at 206%. The ED50 (commonly the dose that gives a 50% effect, or the effect in half of the subjects) in the data set filed under Mus musculus [5] was 66.2 mg/kg. The ILS at 150 mg/kg in the data set with Mus musculus [6] was greater than 500%. The LD50 (usually the dose at which mortality reaches 50%) in data set [7] amounted to 541 mg/kg. For the same compound, in the data set on Mus musculus [8], the ILS at 200 mg/kg is greater than 550%.

In the case of `CCOP(=O)(OCC)OCCNP1(=O)OCCCN1CCCl` (stereo not given), in the data set with Mus musculus [9], the ILS turned out to be 0%.

As to `O=[P@@]1(NCCBr)OCCCN1CCCl`, the ILS at 400 mg/kg in the data set on Mus musculus [1] came out at 62%. In addition, in the data set with Mus musculus [3], the ILS at 300 mg/kg is greater than 350%. In the data set filed under Mus musculus [5], this compound gave an ED50 of 27.7 mg/kg. In the data set on Mus musculus [6], the ILS at 150 mg/kg is greater than 550%. Besides, the ILS at 60 mg/kg with Mus musculus [10] came out at 140%. Besides, the LD50 in data set [7] stood at 368 mg/kg. The ILS at 200 mg/kg in the data set on Mus musculus [8] was greater than 550%. Also, the ILS at 100 mg/kg in the data set on Mus musculus [11] is greater than 550%.

In the case of `O=P1(N(CCCl)CCCl)NCCCO1` (stereo not given) [CYCLOPHOSPHAMIDE ANHYDROUS], the ILS at 400 mg/kg in the data set with Mus musculus [1] was greater than 425%. Besides, the ILS at 120 mg/kg in the data set with Mus musculus [2] was determined as 86%. Moreover, the ILS at 300 mg/kg in the data set on Mus musculus [3] is greater than 550%. In addition, in the data set listed under Mus musculus [5], the ED50 turned out to be 90.6 mg/kg. In addition, in the data set with Mus musculus [6], the ILS at 150 mg/kg was 89%. In addition, in data set [7], the LD50 is 445 mg/kg. In addition, the ILS at 200 mg/kg in the data set with Mus musculus [8] is greater than 550%.

Turning to `O=P1(NCCF)OCCCN1CCCl` (stereo not given), in the data set with Mus musculus [8], the ILS at 200 mg/kg was -40%. Moreover, in the data set on Mus musculus [12], the ILS stood at 10%. Also, in the data set with Mus musculus [11], the ILS at 100 mg/kg was -40%.

`O=P1(NCCBr)OCCCN1CCCl` (stereo not given): the ILS at 400 mg/kg with Mus musculus [1] was determined as 500%. Besides, in the data set on Mus musculus [13], the ILS at 50 mg/kg amounted to 74%. Further, in the data set with Mus musculus [3], the ILS at 300 mg/kg was greater than 550%. In the data set listed under Mus musculus [5], the ED50 was 36.2 mg/kg. Further, the ILS at 150 mg/kg in the data set with Mus musculus [6] is greater than 550%. The ILS at 60 mg/kg in the data set on Mus musculus [10] amounted to 88%. Also, in data set [7], the LD50 was 470 mg/kg. For the same compound, the ILS at 200 mg/kg with Mus musculus [8] was greater than 550%. In the data set with Mus musculus [11], the ILS at 100 mg/kg was greater than 430%. Moreover, in the data set on Mus musculus [14], the ILS at 80 mg/kg amounted to 110%.

On to `O=P(OCCNP1(=O)OCCCN1CCCl)(OCc1ccccc1)OCc1ccccc1` (stereo not given), for which the ILS in the data set on Mus musculus [9] is recorded as 0%.

`CC(=O)OCCNP1(=O)OCCCN1CCCl` (stereo not given): the ILS in the data set on Mus musculus [15] stood at 13%.

Consider `Cc1ccc(S(=O)(=O)OCCNP2(=O)OCCCN2CCCl)cc1` (stereo not given), for which, in the data set on Mus musculus [15], the ILS was 13%.

`O=P1(NCCCl)OCCCN1CCCl` (stereo not given) [IFOSFAMIDE]: the ILS at 400 mg/kg in the data set with Mus musculus [1] was greater than 500%. Besides, in the data set on Mus musculus [2], the ILS at 120 mg/kg worked out at 74%. Further, in the data set on Mus musculus [3], the ILS at 300 mg/kg was greater than 400%. Besides, the ILS at 500 mg/kg in the data set with Mus musculus [4] was greater than 500%. In addition, it took a dose of 88.6 mg/kg to reach the 50% effect level in the data set filed under Mus musculus [5] (ED50). Moreover, in the data set with Mus musculus [16], the ILS at 600 mg/kg is greater than 480%. In addition, in the data set on Mus musculus [6], the ILS at 150 mg/kg is 123%. This compound also showed an LD50 in [7] of 679 mg/kg. In the data set with Mus musculus [8], the ILS at 200 mg/kg is greater than 350%. Further, the ILS at 180 mg/kg in the data set with Mus musculus [17] is greater than 250%.
